A short description of data set [1]: Critical micellar concentration of the compound. In kind it is physicochemical. In outline:
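N-stearoyl peptide amide was suspended in PBS containing 1 μM N-phenyl-1-naphthylamine and diluted to 1 nM-0.1 mM. Fluorescence (ex 350, em 450 nm) was read at 25 °C. The cmc is taken at the intersection of two straight lines in the intensity-versus-concentration plot.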

Another data set concerns Influenza A virus. Put plainly: Antiviral activity against Influenza A virus (A/Puerto Rico/8/34(H1N1)) infected in MDCK cells after 30 mins by crystal violet-based plaque assay. Format: functional, organism-based. As to conditions: A/Puerto Rico/8/1934(H1N1), 0.5 h. In short, it runs like this:
(§1)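 MDCK cells in 6-well plates were exposed for 30 min at 37 °C, 5% CO2, to 0.2 mL virus (50-200 pfu) with C18-peptide from PBS stock (2 or 10 mM). After a PBS wash, cells were overlaid with 0.6% agarose/MEM (DEAE-dextran, HEPES, acetyltrypsin, BSA) for 2 days. Living cells were stained and plaques counted. IC50 is the concentration giving 50% inhibition.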

The test system of a further data set is H3N2 subtype. In words: Antiviral activity against Influenza A virus (A/Aichi/2/1968(H3N2)) infected in MDCK cells after 30 mins by crystal violet-based plaque assay. Format: functional, organism-based. As to conditions: 0.5 h. In outline: as §1
A short description of data set [2]: Binding affinity to ganglioside GM3 by ELISA relative to wild type fd phage clone. In outline:
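GM3 monolayer was transferred from TBS (20 °C, 30 mN m-1) onto a BSA-blocked plastic plate. Phage clones (0.05-5 nM in TBS) were incubated 30 min at 4 °C. Detection used anti-fd antibody, then peroxidase anti-rabbit IgG (each 1 h, 4 °C), with o-phenylenediamine. ΔA was read at 492 nm in triplicate and expressed relative to wild-type fd phage.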

Data set [3] is described as follows: Binding affinity to ganglioside GM3 at 10 uM.
Data set [4] can be described thus: Binding affinity to ganglioside GM3 by quartz crystal microbalance method.
The nature of data set [5]: Binding affinity to ganglioside GlcCer by quartz crystal microbalance method.
Data set [6] is described as follows: Binding affinity to ganglioside 6'GM3 by quartz crystal microbalance method.
Data set [7] is described as follows: Binding affinity to ganglioside GalCer by quartz crystal microbalance method.
The nature of data set [8]: Ratio of Kd for ganglioside GM3 to Kd for ganglioside GlcCer.
The nature of data set [9]: Selectivity ratio of Kd for ganglioside GalCer to Kd for ganglioside GM3.
Data set [10] concerns B16. In words: Inhibition of binding affinity to ganglioside GM3 in mouse B16 cells at 10 nM by flow cytometry in presence of GlcU. Format: cell-based. In outline: (§2)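 B16 cells (2×10^5) were incubated 1 h on ice with phage (10 nM) with or without 1 mM Neu5Ac, Glc or GlcU. They were washed in 1% BSA/PBS, labelled with anti-fd antibody and FITC-conjugated antibody, and analysed by flow cytometry.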

The nature of data set [11]: Ratio of Kd for ganglioside GM3 to Kd for ganglioside GalCer.
Data set [12] deals with B16. In words: Inhibition of binding affinity to ganglioside GM3 in mouse B16 cells at 10 nM by flow cytometry in presence of 1 mM Neu5Ac. In kind it is cell-based. In outline:
as §2

Data set [13] can be described thus: Ratio of Kd for ganglioside GM3 to Kd for ganglioside 6'GM3.
For data set [14], the system named is B16. In words: Inhibition of binding affinity to ganglioside GM3 in mouse B16 cells pretreated with neuraminidase at pH 6.5 at 10 nM by flow cytometry. Format: cell-based. In short, it runs like this:
(§3)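 Sialic acid was removed from B16 cells (2×10^5) with 0.05 units Arthrobacter ureafaciens neuraminidase for 90 min at 37 °C, pH 6.5 or 7.4. After three washes, cells took 10 nM phage and were labelled with anti-fd antibody and FITC-conjugated antibody for flow cytometry.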

The test system of data set [15] is B16. In words: Inhibition of binding affinity to ganglioside GM3 in mouse B16 cells at 10 nM by flow cytometry in presence of Glc. In kind it is cell-based. In outline: as §2
The test system of data set [16] is B16. Put plainly: Inhibition of binding affinity to ganglioside GM3 in mouse B16 cells pretreated with neuraminidase at pH 7.4 at 10 nM by flow cytometry. Format: cell-based. In outline: as §3
Data set [17] concerns B16. Put plainly: Binding affinity to ganglioside GM3 in mouse B16 cells at 1 to 10 nM by flow cytometry. Format: cell-based. In outline: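 B16 monolayer cells (2×10^5) were given serially diluted phage (0.5-10 nM) in 1% BSA/PBS for 1 h on ice. After washes, they were labelled with anti-fd antibody and then FITC anti-rabbit IgG (each 0.5 h on ice) and analysed by flow cytometry.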

The source made the active and inactive calls. The rule behind the calls is not given here. Where a SMILES comes first, the peptide text is derived from it. The star is where a group is joined. Stearoyl = CCCCCCCCCCCCCCCCCC(=O)* A value given as a limit tells only on which side of the number the result lay.

In [1], `CCCCCCCCCCCCCCCCCC(=O)NCC(=O)N[C@@H](C)C(=O)N[C@@H](Cc1c[nH]c2ccccc12)C(=O)N[C@@H](Cc1ccc(O)cc1)C(=O)N[C@@H](CCCCN)C(=O)NCC(=O)N[C@@H](CCCNC(=N)N)C(=O)N[C@@H](C)C(=O)N[C@@H](CCCNC(=N)N)C(=O)N1CCC[C@H]1C(=O)N[C@H](C(=O)N[C@@H](CO)C(=O)N[C@@H](C)C(=O)N[C@H](C(=O)N[C@@H](C)C(N)=O)C(C)C)C(C)C` (Stearoyl-GAWYKGRARPVSAVA-NH2) registered a CMC of 0.8 µM. Moreover, half-maximal inhibition in the data set with Influenza A virus (IC50) was put at 53 µM.

In the case of `CCCCCCCCCCCCCCCCCC(=O)N[C@@H](C)C(=O)N[C@@H](CCC(=O)O)C(=O)N[C@H](C(=O)N[C@H](C(=O)N[C@@H](CCC(=O)O)C(=O)N[C@@H](CO)C(=O)N[C@@H](CS)C(=O)N[C@@H](CC(C)C)C(=O)N[C@@H](C)C(=O)N[C@@H](CCCCN)C(=O)N1CCC[C@H]1C(=O)N[C@@H](Cc1cnc[nH]1)C(=O)N[C@H](C(=O)N[C@@H](CCC(=O)O)C(=O)N[C@@H](CC(N)=O)C(N)=O)[C@H](C)O)C(C)C)[C@@H](C)O`, the CMC in data set [1] is 0.8 µM. Also, the IC50 is above 100 µM in the data set on H3N2 subtype and 66 µM with Influenza A virus.

With `CCCCCCCCCCCCCCCCCC(=O)N[C@@H](CC(=O)O)C(=O)N[C@@H](Cc1ccccc1)C(=O)N[C@@H](CCCNC(=N)N)C(=O)N[C@@H](CCCNC(=N)N)C(=O)N[C@@H](CC(C)C)C(=O)N1CCC[C@H]1C(=O)NCC(=O)N[C@@H](C)C(=O)N[C@@H](Cc1ccccc1)C(=O)N[C@@H](Cc1c[nH]c2ccccc12)C(=O)N[C@@H](CCC(N)=O)C(=O)N[C@@H](CC(C)C)C(=O)N[C@@H](CCCNC(=N)N)C(=O)N[C@@H](CCC(N)=O)C(=O)N1CCC[C@H]1C(N)=O` (Stearoyl-DFRRLPGAFWQLRQP-NH2), in data set [1], the CMC amounted to 0.8 µM. Besides, the IC50 in the data set on H3N2 subtype is 19 µM; with Influenza A virus it was 52 µM.

For H-LSWPLHAGRGFRWVS-OH, the fold change (FC) in [2] was found to be 0.9.

On to H-DFRRLPGAFWQLRQP-OH, for which the Activity in data set [3] is 119 ng/cm2.

Take `CCCCCCCCCCCCCCCCCC(=O)NCC(=O)N[C@@H](Cc1c[nH]c2ccccc12)C(=O)N[C@@H](Cc1c[nH]c2ccccc12)C(=O)N[C@@H](Cc1ccc(O)cc1)C(=O)N[C@@H](CCCCN)C(=O)NCC(=O)N[C@@H](CCCNC(=N)N)C(=O)N[C@@H](C)C(=O)N[C@@H](CCCNC(=N)N)C(=O)N1CCC[C@H]1C(=O)N[C@H](C(=O)N[C@@H](CO)C(=O)N[C@@H](C)C(=O)N[C@H](C(=O)N[C@@H](C)C(N)=O)C(C)C)C(C)C` (Stearoyl-GWWYKGRARPVSAVA-NH2): the CMC in data set [1] was determined as 0.8 µM. In addition, the IC50 in the data set on H3N2 subtype was above 10 µM; in the data set with Influenza A virus, 3.2 µM.

For `CC(C)C[C@H](NC(=O)[C@H](CO)NC(=O)[C@H](CC(=O)O)NC(=O)[C@H](Cc1ccccc1)NC(=O)[C@H](C)NC(=O)[C@H](C)NC(=O)[C@H](CCCN)NC(=O)[C@H](C)NC(=O)[C@@H]1CCCN1C(=O)[C@H](CC(=O)O)NC(=O)[C@H](CC(=O)O)NC(=O)CNC(=O)[C@H](CCC(=O)O)NC(=O)[C@H](C)N)C(=O)N[C@@H](CCC(N)=O)C(=O)O`, the equilibrium dissociation constant (Kd) entry in [4], in data set [5], in [6] and in data set [7] was “Not Active” throughout.

Regarding H-QQLVYNWWAVSSARR-OH, the fold change (FC) in [2] amounted to 1.1.

In [1], `CCCCCCCCCCCCCCCCCC(=O)N[C@@H](CCCNC(=N)N)C(=O)N[C@@H](C)C(=O)N[C@H](C(=O)N[C@@H](Cc1c[nH]c2ccccc12)C(=O)N[C@@H](CCCNC(=N)N)C(=O)N[C@@H](Cc1cnc[nH]1)C(=O)N[C@@H](CO)C(=O)N[C@H](C(=O)N[C@@H](C)C(=O)N[C@H](C(=O)N1CCC[C@H]1C(=O)N[C@@H](CO)C(=O)N[C@@H](Cc1cnc[nH]1)C(=O)N[C@@H](CO)C(=O)N[C@H](C(N)=O)C(C)C)[C@@H](C)O)C(C)C)C(C)C` (Stearoyl-RAVWRHSVATPSHSV-NH2) yielded a CMC of 0.8 µM. The figures for the IC50 with H3N2 subtype and in the data set on Influenza A virus were 68 µM and 6.5 µM, respectively.

Regarding H-RAVWRHSVATPSHSV-NH2, the half-maximal inhibitory concentration (IC50) with Influenza A virus is above 500 µM.

As for H-LWRPVLFHSAVRALG-OH, the fold change (FC) in [2] was 1.7.

For H-GWWYKGRARPVSAVA-OH, the Ratio is below 0.02 in [8], 6.5 in data set [9], 0.15 in data set [11] and 1 in data set [13]. Besides, the fold change (FC) in data set [2] was 2.1. In data set [3], this compound came in with an Activity of 39 ng/cm2. Moreover, the figures for the inhibition with B16 [10] and in the data set on B16 [12] were 46% and 61%, respectively. The Kd in data set [4] (read-out: Kd) was 1500 nM; in data set [5] (read-out: Kd), above 70 µM; in data set [6] (read-out: Kd), 1500 nM; in data set [7] (read-out: Kd) it was 9.8 µM. Further, the inhibition entry in the data set with B16 [14] was “Active”. Moreover, the inhibition entry in the data set with B16 [15] and in the data set on B16 [16] was “inactive” each time. For the same compound, in the data set with B16 [17], the result was Active.

On to H-RAVWRHSVATPSHSV-OH, for which the Ratio in data set [8] is below 0.006; in data set [11] it was below 0.006; in data set [13], 0.2. Moreover, the fold change (FC) in data set [2] was determined as 1.5. For the same compound, the Kd is 410 nM in [4] (read-out: Kd), above 70 µM in [5] (read-out: Kd), 2000 nM in [6] (read-out: Kd) and above 70 µM in data set [7] (read-out: Kd).

`CCCCCCCCCCCCCCCCCC(=O)N[C@@H](C)C(=O)N[C@H](C(=O)N[C@@H](C)C(=O)N[C@@H](CO)C(=O)N[C@H](C(=O)N1CCC[C@H]1C(=O)N[C@@H](CCCNC(=N)N)C(=O)N[C@@H](C)C(=O)N[C@@H](CCCNC(=N)N)C(=O)NCC(=O)N[C@@H](CCCCN)C(=O)N[C@@H](Cc1ccc(O)cc1)C(=O)N[C@@H](Cc1c[nH]c2ccccc12)C(=O)N[C@@H](Cc1c[nH]c2ccccc12)C(=O)NCC(N)=O)C(C)C)C(C)C` (Stearoyl-AVASVPRARGKYWWG-NH2) had a CMC in data set [1] of 0.8 µM. In addition, the IC50 with H3N2 subtype was determined as 17 µM; in the data set on Influenza A virus it was 44 µM.

Consider H-GWWYKGRARPVSAVA-NH2, for which the half-maximal inhibitory concentration (IC50) in the data set on Influenza A virus is above 500 µM.

On to H-WRGVYFGDRWLGSQP-OH, for which the fold change (FC) in data set [2] is 1.6.

The compound `CCCCCCCCCCCCCCCCCC(=O)NCC(=O)N[C@@H](Cc1c[nH]c2ccccc12)C(=O)N[C@@H](Cc1c[nH]c2ccccc12)C(=O)N[C@@H](Cc1ccc(O)cc1)C(=O)N[C@@H](CCCCN)C(=O)NCC(=O)N[C@@H](CCCNC(=N)N)C(=O)N[C@@H](C)C(=O)N[C@@H](CCCNC(=N)N)C(=O)N[C@@H](C)C(=O)N[C@H](C(=O)N[C@@H](CO)C(=O)N[C@@H](C)C(=O)N[C@H](C(=O)N[C@@H](C)C(N)=O)C(C)C)C(C)C` (Stearoyl-GWWYKGRARAVSAVA-NH2) had a CMC in data set [1] of 0.8 µM. Besides, the IC50 in the data set on Influenza A virus stood at 89 µM.

Consider H-GWYSSRHYVRSLNGL-OH, for which, in data set [2], the fold change (FC) turned out to be 1.4.

Values taken from ChEMBL document CHEMBL1151941, “Inhibition of influenza virus infections by sialylgalactose-binding peptides selected from a phage library” (J Med Chem, 2009).
